Laboratory results as given in ChEMBL document CHEMBL1129241, “Immunosuppressive cyclolignans” (J Med Chem, 1996).
Converted amounts (≈) assume the structure as drawn.

Tests used:
[1] = Compound was tested for Cytotoxic activity by lymphocyte viability assay.; details: Mus musculus
Outline: (§1)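 Balb/c mouse splenocytes alone, added to wells holding dried test compound (eight dilutions, 10 to 3.33 × 10^-6 mg/mL, applied in EtOH and evaporated); culture-medium wells serve as nonspecific control. Incubated 96 h at 37 °C, 5% CO2, then MTT added; formazan dissolved in 2-propanol and absorbance read at 570 nm.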

[2] = species on record: Mus musculus; experiment: (§2) Compound was tested for Immunosuppression activity by mixed lymphocyte reaction (MLR) in murine splenocytes of mice; assay type: functional
Outline: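 Two-way MLR: Balb/c and C57Bl/6 splenocytes combined in wells holding dried compound (eight dilutions, 10 to 3.33 × 10^-6 mg/mL, applied in EtOH and evaporated; duplicates). Incubated 96 h at 37 °C, 5% CO2, then pulsed 15 h with [3H]thymidine. Incorporated label counted after glass-fibre filtration. Proliferation expressed as percent of control; IC50 interpolated.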

[3] = Non cytotoxic IM activity index which is the ratio of IC50 of LcV to IC50 of MLR; assay type: functional
[4] = species on record: Mus musculus; experiment: as §2; assay type: functional, organism-based
Outline: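 Two-way mixed lymphocyte reaction using splenocytes from Balb/c and C57Bl/6 mice, combined in equal volumes. Compounds were dissolved in absolute EtOH and tested at eight dilutions from 10 to 3.33 × 10^-6 mg/mL, in duplicate, with the solvent dried onto the wells. Cultures ran 96 h at 37 °C in 5% CO2, then were pulsed 15 h with [3H]thymidine. Incorporation was counted by scintillation; IC50 was interpolated from % proliferation relative to control.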

[5] = Compound was tested for Cytotoxic activity by lymphocyte viability assay; details: Mus musculus; outline: as §1

Row | SMILES | IC50 [1] [µg/mL] | IC50 [2] [µg/mL] | Selectivity index [3] | IC50 [4] [µg/mL] | IC50 [5] [µg/mL]
1 | COc1cc([C@@H]2c3cc4c(cc3C3=NOC[C@H]3[C@@H]2C(=O)O)OCO4)cc(OC)c1OC | 30 (≈ 70.2 µM) | < 0.009 | >3333 | – | –
2 | COC(=O)[C@@H]1[C@H](c2cc(OC)c(OC)c(OC)c2)c2cc3c(cc2C2=NN(c4ccc(C)cc4)C[C@H]21)OCO3 | > 26 | 0.848 (≈ 1.6 µM) | >31 | – | –
3 | COc1cc(C2c3cc4c(cc3[C@@H](OC(C)=O)C3COC(=O)C23)OCO4)cc(OC)c1OC(C)=O (some centres not stated) | 22.8 (≈ 47.1 µM) | – | 50 | 0.453 (≈ 0.935 µM) | –
4 | COC(=O)[C@@H]1[C@H](c2cc(OC)c(OC)c(OC)c2)c2cc3c(cc2C(=O)[C@H]1CO)OCO3 | > 25 | 1.41 (≈ 3.17 µM) | >18 | – | –
5 | COc1cc(C2C3=C(COC3=O)Cc3cc4c(cc32)OCO4)cc(OC)c1OC (configuration not stated) | 27.5 (≈ 69.4 µM) | – | >3333 | 0.00825 (≈ 0.0208 µM) | –
6 | COc1cc([C@@H]2c3cc4c(cc3C3=NN(c5ccccc5)C[C@H]3[C@@H]2COC(C)=O)OCO4)cc(OC)c1OC | > 100 | 9.29 (≈ 17.5 µM) | >11 | – | –
7 | COc1cc([C@@H]2c3cc4c(cc3C(=O)[C@H]3COC(=O)[C@H]23)OCO4)cc(OC)c1O | > 25 | 11.8 (≈ 29.6 µM) | >2 | – | –
8 | COc1cc([C@@H]2c3cc4c(c(O)c3C[C@H]3COC(=O)[C@@H]32)OCO4)cc(OC)c1O | 12.8 (≈ 32 µM) | < 0.00495 | >2586 | – | –
9 | COc1cc(C2c3cc4c(cc3CC3COC(=O)C32)OCO4)cc(OC)c1OC(C)=O (configuration not stated) | 15.8 (≈ 37.1 µM) | – | 220 | 0.0718 (≈ 0.168 µM) | –
10 | COC(=O)[C@@H]1[C@H](c2cc(OC)c(OC)c(OC)c2)c2cc3c(cc2C2=NN(C(C)=O)C[C@H]21)OCO3 | > 100 | 7.68 (≈ 15.9 µM) | >13 | – | –
11 | COc1cc([C@@H]2c3cc4c(cc3C[C@H]3COC(=O)[C@@H]32)OCO4)cc(OC)c1O [4'-DEMETHYLDEOXYPODOPHYLLOTOXIN] | 11.5 (≈ 29.9 µM) | 0.00281 (≈ 0.00731 µM) | 4097 | – | –
12 | COc1cc([C@@H]2c3cc4c(c(O)c3C[C@H]3COC(=O)[C@@H]32)OCO4)cc(OC)c1OC [BETA-PELTATIN A] | 19.7 (≈ 47.5 µM) | < 0.00945 | >2085 | – | –
13 | COc1cc([C@@H]2c3cc4c(cc3[C@@H](O)[C@H]3COC(=O)[C@H]23)OCO4)cc(OC)c1OC [EPIPODOPHYLLOTOXIN] | > 65 | 0.229 (≈ 0.553 µM) | >284 | – | –
14 | COc1cc([C@@H]2c3cc4c(cc3[C@H](O)[C@H]3COC(=O)[C@H]23)OCO4)cc(OC)c1OC [PODOFILOX] | – | – | >2190 | < 0.128 | 280 (≈ 676 µM)
